Measurements from ChEMBL document CHEMBL1123312, “In the search for new anticancer drugs. 17. Linear and cyclic polyether analogues of N,N:N',N':N'',N''-tri-1,2-ethanediylphosphoric triamide and N,N:N',N':N'',N''-tri-1,2-ethanediylphosphorothioic triamide” (J Med Chem, 1986).
Values joined by “and” are separate entries in the source; they are usually repeats but may differ in a detail not shown here. Identical values can stand only once.

Columns and labels:
Mus musculus [1] = experiment: Anticancer activity against P388 leukemia in CD2F1 male mice by 60 mg/kg/day.; assay type: functional
Outline: (§1)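 CD2F1 male mice, 19–22 g, in groups of six, inoculated ip with 10⁶ P388 cells on day 0. Dosed ip once daily for 9 days from day 1, in saline, or for linear polyethers in aqueous 2% Tween 80. Deaths and survivors were recorded to 30 days, some to 60. T/C is mean survival, treated vs tumour-bearing control. %ILS = [(T−C)/C]×100. Average day-5 weight change was taken as toxicity.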

Mus musculus [2] = experiment: Anticancer activity against P388 leukemia in CD2F1 male mice expressed as Average % weight change on day 5 as a measure of toxicity was reported at a dose of 60 mg/kg/day.; assay type: functional; outline: as §1
Mus musculus [3] = experiment: Compound was evaluated for the anticancer activity against P388 leukemia in CD2F1 male mice at a dose of 60 mg/kg/after 30 days; 0/6; assay type: functional; outline: as §1
Mus musculus [4] = experiment: Compound was evaluated for the anticancer activity against P388 leukemia in CD2F1 male mice at a dose of 20 mg/kg/after 30 days; 0/6; assay type: functional
Mus musculus [5] = experiment: Anticancer activity against P388 leukemia in CD2F1 male mice expressed as Average % weight change on day 5 as a measure of toxicity was reported at a dose of 20 mg/kg/day.; assay type: functional; outline: as §1
Mus musculus [6] = experiment: Percentage increase in life span when the compound was administered intraperitoneally at dose of 20 mg/Kg in P388 leukemia in CDF1 mice was determined; assay type: functional; conditions: P388, ip; outline: as §1
[7] = partition coefficient with the use of 1-octanol / water solvent system; assay type: physicochemical
Outline: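 4 mL of 10 mM aqueous compound was stirred vigorously with 2 mL 1-octanol for 5 min at 25 °C. The aqueous layer was analysed by ³¹P NMR, and signal intensity (peak height × width at half-height) gave concentrations in each phase. P = [octanol]/[water].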

Mus musculus [8] = experiment: Percentage increase in life span when the compound was administered intraperitoneally at dose of 60 mg/Kg in P388 leukemia in CDF1 mice was determined; assay type: functional; conditions: P388, ip; outline: as §1
Mus musculus [9] = experiment: Compound was evaluated for the anticancer activity against P388 leukemia in CD2F1 male mice at a dose of 10 mg/kg/after 30 days; 0/6; assay type: functional; outline: as §1
Mus musculus [10] = experiment: Percentage increase in life span when the compound was administered intraperitoneally at dose of 125 mg/Kg in P388 leukemia in CDF1 mice was determined; assay type: functional; conditions: P388, ip; outline: as §1
Mus musculus [11] = experiment: Compound was evaluated for the anticancer activity against P388 leukemia in CD2F1 male mice at a dose of 40 mg/kg/after 30 days; 0/6; assay type: functional
Mus musculus [12] = experiment: Compound was evaluated for the anticancer activity against P388 leukemia in CD2F1 male mice at a dose of 60 mg/kg/after 60 days; 1/6; assay type: functional; outline: as §1
Mus musculus [13] = experiment: Anticancer activity against P388 leukemia in CD2F1 male mice expressed as Average % weight change on day 5 as a measure of toxicity was reported at a dose of 125 mg/kg/day.; assay type: functional; outline: as §1
Mus musculus [14] = experiment: Anticancer activity against P388 leukemia in CD2F1 male mice expressed as Average % weight change on day 5 as a measure of toxicity was reported at a dose of 5 mg/kg/day.; assay type: functional; outline: as §1
Mus musculus [15] = experiment: Anticancer activity against P388 leukemia in CD2F1 male mice by 20 mg/kg/day.; assay type: functional; outline: as §1
Mus musculus [16] = experiment: Percentage increase in life span when the compound was administered intraperitoneally at dose of 90 mg/Kg in P388 leukemia in CDF1 mice was determined; assay type: functional; conditions: P388, ip; outline: as §1
Mus musculus [17] = experiment: Compound was evaluated for the anticancer activity against P388 leukemia in CD2F1 male mice at a dose of 30 mg/kg/after 30 days; 0/6; assay type: functional; outline: as §1
Mus musculus [18] = experiment: Anticancer activity against P388 leukemia in CD2F1 male mice expressed as Average % weight change on day 5 as a measure of toxicity was reported at a dose of 30 mg/kg/day.; assay type: functional; outline: as §1
Mus musculus [19] = experiment: Compound was evaluated for the anticancer activity against P388 leukemia in CD2F1 male mice at a dose of 10 mg/kg/day.; assay type: functional; outline: as §1
Mus musculus [20] = experiment: Compound was evaluated for the anticancer activity against P388 leukemia in CD2F1 male mice at a dose of 90 mg/kg/day.; assay type: functional; outline: as §1
Mus musculus [21] = experiment: Compound was evaluated for the anticancer activity against P388 leukemia in CD2F1 male mice at a dose of 125 mg/kg/after 30 days; 0/6; assay type: functional; outline: as §1
Mus musculus [22] = experiment: Compound was evaluated for the anticancer activity against P388 leukemia in CD2F1 male mice at a dose of 90 mg/kg/after 60 days; 5/6; assay type: functional; outline: as §1
Mus musculus [23] = experiment: Percentage increase in life span when the compound was administered intraperitoneally at dose of 40 mg/Kg in P388 leukemia in CDF1 mice was determined; assay type: functional; conditions: P388, ip; outline: as §1
Mus musculus [24] = experiment: Anticancer activity against P388 leukemia in CD2F1 male mice expressed as Average % weight change on day 5 as a measure of toxicity was reported at a dose of 40 mg/kg/day.; assay type: functional; outline: as §1
Mus musculus [25] = experiment: Compound was evaluated for the anticancer activity against P388 leukemia in CD2F1 male mice at a dose of 90 mg/kg/after 30 days; 6/6; assay type: functional; outline: as §1
Mus musculus [26] = experiment: Compound was evaluated for the anticancer activity against P388 leukemia in CD2F1 male mice at a dose of 60 mg/kg/after 30 days; 3/6; assay type: functional; outline: as §1
Mus musculus [27] = experiment: Percentage increase in life span when the compound was administered intraperitoneally at dose of 30 mg/Kg in P388 leukemia in CDF1 mice was determined; assay type: functional; conditions: P388, ip; outline: as §1
Mus musculus [28] = experiment: Compound was evaluated for the anticancer activity against P388 leukemia in CD2F1 male mice at a dose of 40 mg/kg/day.; assay type: functional; conditions: at 40 mg/kg/day
Mus musculus [29] = experiment: Anticancer activity against P388 leukemia in CD2F1 male mice expressed as Average % weight change on day 5 as a measure of toxicity was reported at a dose of 10 mg/kg/day.; assay type: functional; outline: as §1
Mus musculus [30] = experiment: Compound was evaluated for the anticancer activity against P388 leukemia in CD2F1 male mice at a dose of 30 mg/kg/day.; assay type: functional; outline: as §1
Mus musculus [31] = experiment: Compound was evaluated for the anticancer activity against P388 leukemia in CD2F1 male mice at a dose of 6 mg/kg/after 30 days; 0/6
Mus musculus [32] = experiment: Percentage increase in life span when the compound was administered intraperitoneally at dose of 5 mg/Kg in P388 leukemia in CDF1 mice was determined; assay type: functional; conditions: P388, ip; outline: as §1
Mus musculus [33] = experiment: Anticancer activity against P388 leukemia in CD2F1 male mice expressed as Average % weight change on day 5 as a measure of toxicity was reported at a dose of 90 mg/kg/day.; assay type: functional; outline: as §1
Mus musculus [34] = experiment: Percentage increase in life span when the compound was administered intraperitoneally at dose of 10 mg/Kg in P388 leukemia in CDF1 mice was determined; assay type: functional; conditions: P388, ip; outline: as §1
Mus musculus [35] = experiment: Anticancer activity against P388 leukemia in CD2F1 male mice expressed as Average % weight change on day 5 as a measure of toxicity was reported at a dose of 200 mg/kg/day.; assay type: functional
Outline: (§2)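 Positive-control arm of the NCI P388 protocol in CD2F1 male mice, groups of six, inoculated ip with 10⁶ cells on day 0. A single 200 mg/kg per day dose was given on day 1. Survival was followed to 30 days, with T/C and %ILS from mean survival times and day-5 average weight change as toxicity.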

Mus musculus [36] = experiment: Compound was evaluated for the anticancer activity against P388 leukemia in CD2F1 male mice at a dose of 200 mg/kg/day.; assay type: functional; outline: as §2
Mus musculus [37] = experiment: Anticancer activity against P388 leukemia in CD2F1 male mice. Number of survivors vs number of treated animals after 30 days were reported at a dose of 200 mg/kg/day; 0/6; assay type: functional; outline: as §2
Mus musculus [38] = experiment: Percentage increase in life span when the compound was administered intraperitoneally at dose of 200 mg/Kg in P388 leukemia in CDF1 mice was determined; assay type: functional; conditions: P388, ip; outline: as §2
Mus musculus [39] = experiment: Anticancer activity against P388 leukemia in CD2F1 male mice expressed as Average % weight change on day 5 as a measure of toxicity was reported at a dose of 6 mg/kg/day.; assay type: functional; outline: as §1
Mus musculus [40] = experiment: Compound was evaluated for the anticancer activity against P388 leukemia in CD2F1 male mice at a dose of 5 mg/kg/after 30 days; 1/6; assay type: functional
Mus musculus [41] = experiment: Compound was evaluated for the anticancer activity against P388 leukemia in CD2F1 male mice at a dose of 60 mg/kg/after 60 days; 0/6; assay type: functional; outline: as §1
Mus musculus [42] = experiment: Compound was evaluated for the anticancer activity against P388 leukemia in CD2F1 male mice at a dose of 6 mg/kg/day.; assay type: functional; conditions: at 6 mg/kg/day
Mus musculus [43] = experiment: Percentage increase in life span when the compound was administered intraperitoneally at dose of 6 mg/Kg in P388 leukemia in CDF1 mice was determined; assay type: functional; conditions: P388, ip; outline: as §1

S=P(N1CCOCCOCCOCCOCC1)(N1CC1)N1CC1
T/C (Mus musculus [1]): 180% and 80%
Weight change (Mus musculus [2]): -6.4%
Survivors (Mus musculus [3]): 0
Survivors (Mus musculus [4]): 0
Weight change (Mus musculus [5]): 7.9%
ILS at 20 mg/kg (Mus musculus [6]): 24%
Partition coefficient [7]: 2.6
ILS at 60 mg/kg (Mus musculus [8]): 80%

C1COCCOCCOCCOCCN1
Weight change (Mus musculus [2]): 7.9%
Survivors (Mus musculus [3]): 0
Survivors (Mus musculus [4]): 0
Weight change (Mus musculus [5]): 8.3%
ILS at 20 mg/kg (Mus musculus [6]): 2%
ILS at 60 mg/kg (Mus musculus [8]): 0%

O=P(N1CCOCCOCCOCCOCC1)(N1CC1)N1CC1
T/C (Mus musculus [1]): 329% and 229%
Survivors (Mus musculus [9]): 0
Weight change (Mus musculus [2]): -4.4%
ILS at 125 mg/kg (Mus musculus [10]): -13%
Survivors (Mus musculus [11]): 0
Survivors (Mus musculus [4]): 0
Survivors (Mus musculus [12]): 1
Weight change (Mus musculus [13]): -9%
Weight change (Mus musculus [14]): 3.3%
T/C (Mus musculus [15]): 199% and 99%
ILS at 90 mg/kg (Mus musculus [16]): 287%
Survivors (Mus musculus [17]): 0
Weight change (Mus musculus [18]): 0%
T/C (Mus musculus [19]): 166% and 66%
T/C (Mus musculus [20]): 387% and 287%
Survivors (Mus musculus [21]): 0
Survivors (Mus musculus [22]): 5
ILS at 40 mg/kg (Mus musculus [23]): 137%
Weight change (Mus musculus [24]): -6.8%
Survivors (Mus musculus [25]): 6
Survivors (Mus musculus [26]): 3
ILS at 30 mg/kg (Mus musculus [27]): 122%
T/C (Mus musculus [28]): 237% and 137%
Weight change (Mus musculus [29]): 6.2%
T/C (Mus musculus [30]): 222% and 122%
Survivors (Mus musculus [31]): 0
Weight change (Mus musculus [5]): -2%
ILS at 20 mg/kg (Mus musculus [6]): 99%
Partition coefficient [7]: 1.32
ILS at 5 mg/kg (Mus musculus [32]): 41%
Weight change (Mus musculus [33]): -1.8%
ILS at 60 mg/kg (Mus musculus [8]): 229%
ILS at 10 mg/kg (Mus musculus [34]): 66%

O=c1[nH]cc(F)c(=O)[nH]1 [FLUOROURACIL]
Weight change (Mus musculus [35]): -4%
T/C (Mus musculus [36]): 179% and 79%
Survivors (Mus musculus [37]): 0
ILS at 200 mg/kg (Mus musculus [38]): 79%

O=P(N1CC1)(N1CC1)N1CC1 [TEPA]
Weight change (Mus musculus [39]): -4%
Survivors (Mus musculus [40]): 1
Survivors (Mus musculus [41]): 0
T/C (Mus musculus [42]): 236% and 136%
ILS at 6 mg/kg (Mus musculus [43]): 136%

S=P(N1CC1)(N1CC1)N1CC1 [THIOTEPA]
T/C (Mus musculus [42]): 241% and 141%
Survivors (Mus musculus [31]): 0
ILS at 6 mg/kg (Mus musculus [43]): 141%
Partition coefficient [7]: 2.54
